Activity calls are given as the source filed them. The calls are words filed in the database; no cut-off is given here.
Experiments:
[1] = biological target: Acetylcholinesterase (Electrophorus electricus, UniProt O42275); assay: Inhibition of electric eel AChE using acetylthiocholine as substrate by Ellman's method
[2] = test system: SH-SY5Y; assay: Neuroprotective activity against MPP+ induced cell death in human SH-SY5Y cells assessed as cell death at 10 uM by YOPRO-1 staining based assay; type: functional
Summary of the method: (§1)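 Neuron-like SH-SY5Y co-treated with compound and 5 mM MPP+ for 24 h; centrifuged at 500 × g, medium replaced by 1 μM YO-PRO1 in PBS for 15 min at room temperature; fluorescence 488/530 nm; MPP+ signal set to 100 %; triplicates on at least three independent days.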

[3] = Selectivity index, ratio of IC50 for electric eel AChE to IC50 for equine serum BChE
Summary of the method: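 Ratio of IC50 values from modified Ellman spectrophotometric assays with electric eel AChE and equine serum BChE. Each used enzyme at 0.2 U/mL final, acetylthiocholine or butyrylthiocholine at 40 μM, and DTNB at 100 μM. Inhibitors were dissolved in DMSO, diluted in water, and tested at five concentrations in triplicate. IC50 came from regression of v0/vi against inhibitor concentration.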

[4] = test system: SH-SY5Y; assay: Inhibition of MPP+ induced mitochondrial superoxide radical production in human SH-SY5Y cells at 10 uM incubated for 24 hrs by MitoSOX staining based microplate reader assay (reference value: 100%); type: functional
Summary of the method: (§2)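 Neuron-like SH-SY5Y (20 000 cells/well) co-treated with 5 mM MPP+ and compound for 24 h; plates centrifuged, medium replaced by 5 μM MitoSOX in HBSS, 30 min at 37 °C, fluorescence 500/580 nm; MPP+ signal set to 100 %; triplicates on at least four independent days.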

[5] = test system: SH-SY5Y; assay: Inhibition of MPP+ induced mitochondrial depolarization in human SH-SY5Y cells at 1 uM incubated for 2 hrs by JC10 staining based confocal laser scanning microscopy; type: functional
Summary of the method: (§3)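 ATRA-differentiated SH-SY5Y co-treated with 5 mM MPP+ and compound for 2 h; mitochondrial membrane potential by JC10 ratiometric red/green signal (plate) and confocal imaging of JC10-stained cells (50 000 cells/well slides); DMSO control set to 100 %; triplicates on three independent days.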

[6] = test system: SH-SY5Y; assay: Neuroprotective activity against MPP+ induced cell death in human SH-SY5Y cells assessed as cell death at 10 uM incubated for 24 hrs by Cas-3, 7 staining based assay; type: functional
Summary of the method: (§4)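 Caspase-3/7 activation with Ac-DEVD-AFC substrate after 24 h co-treatment of neuron-like SH-SY5Y with compound and 5 mM MPP+; MPP+ signal set to 100 %; triplicates on at least three independent days.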

[7] = test system: SH-SY5Y; assay: Neuroprotective activity against ATRA-differentiated and MPP+ induced cell death in human SH-SY5Y cells assessed as cell death at 1 uM by LDH release assay (reference value: 100%); type: functional
Summary of the method: (§5)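 ATRA-differentiated SH-SY5Y co-treated with 5 mM MPP+ and compound; cell death by commercial LDH release kit; MPP+ value set to 100 %; triplicates on at least three independent days.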

[8] = test system: SH-SY5Y; assay: Neuroprotective activity against ATRA-differentiated and 3-NPA induced cell death in human SH-SY5Y cells assessed as cell death at 0.1 uM incubated for 48 hrs by propidium iodide staining based fluorescence assay (reference value: 100%); type: functional
Summary of the method: (§6)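 ATRA-differentiated SH-SY5Y co-treated with compound and 20 mM 3-nitropropionic acid for 48 h; cell death by propidium iodide fluorescence, 3-NPA-treated signal set to 100 %.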

[9] = test system: SH-SY5Y; assay: Inhibition of MPP+ induced superoxide radical production in human SH-SY5Y cells at 10 uM incubated for 24 hrs by microplate reader assay (reference value: 100%); type: functional
Summary of the method: (§7)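 Neuron-like SH-SY5Y co-treated with 5 mM MPP+ and compound for 24 h; centrifuged at 500 × g, medium replaced with 10 μM dihydroethidium in PBS for 30 min, fluorescence 500/580 nm; MPP+ signal set to 100 %; triplicates on at least four independent days.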

[10] = test system: SH-SY5Y; assay: Neuroprotective activity against MPP+ induced cell death in human SH-SY5Y cells assessed as cell death at 1 uM incubated for 24 hrs by Cas-3, 7 staining based assay; type: functional; summary of the method: as §4
[11] = test system: SH-SY5Y; assay: Neuroprotective activity against ATRA-differentiated and MPP+ induced cell death in human SH-SY5Y cells assessed as cell death at 0.1 uM incubated for 24 hrs by propidium iodide staining based fluorescence assay (reference value: 100%); type: functional
Summary of the method: (§8)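 ATRA-differentiated SH-SY5Y co-treated with compound and 5 mM MPP+ for 24 h; cell death by propidium iodide fluorescence, MPP+-treated signal set to 100 %.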

[12] = test system: SH-SY5Y; assay: Neuroprotective activity against MPP+ induced cell death in human SH-SY5Y cells assessed as cell death at 1 uM by YOPRO-1 staining based assay; type: functional; summary of the method: as §1
[13] = test system: SH-SY5Y; assay: Neuroprotective activity against ATRA-differentiated and MPP+ induced cell death in human SH-SY5Y cells assessed as cell death at 1 uM incubated for 24 hrs by propidium iodide staining based fluorescence assay (reference value: 100%); type: functional; summary of the method: as §8
[14] = test system: SH-SY5Y; assay: Neuroprotective activity against ATRA-differentiated and MPP+ induced cell death in human SH-SY5Y cells assessed as cell death at 10 uM incubated for 24 hrs by propidium iodide staining based fluorescence assay (reference value: 100%); type: functional; summary of the method: as §8
[15] = test system: SH-SY5Y; assay: Neuroprotective activity against ATRA-differentiated and 3-NPA induced cell death in human SH-SY5Y cells assessed as cell death at 1 uM incubated for 48 hrs by propidium iodide staining based fluorescence assay (reference value: 100%); type: functional; summary of the method: as §6
[16] = biological target: Cholinesterase (Equus caballus, UniProt P81908); assay: Inhibition of equine serum BChE using butyrylthiocholine as substrate by Ellman's method
Sequence of Cholinesterase (P81908 whole entry): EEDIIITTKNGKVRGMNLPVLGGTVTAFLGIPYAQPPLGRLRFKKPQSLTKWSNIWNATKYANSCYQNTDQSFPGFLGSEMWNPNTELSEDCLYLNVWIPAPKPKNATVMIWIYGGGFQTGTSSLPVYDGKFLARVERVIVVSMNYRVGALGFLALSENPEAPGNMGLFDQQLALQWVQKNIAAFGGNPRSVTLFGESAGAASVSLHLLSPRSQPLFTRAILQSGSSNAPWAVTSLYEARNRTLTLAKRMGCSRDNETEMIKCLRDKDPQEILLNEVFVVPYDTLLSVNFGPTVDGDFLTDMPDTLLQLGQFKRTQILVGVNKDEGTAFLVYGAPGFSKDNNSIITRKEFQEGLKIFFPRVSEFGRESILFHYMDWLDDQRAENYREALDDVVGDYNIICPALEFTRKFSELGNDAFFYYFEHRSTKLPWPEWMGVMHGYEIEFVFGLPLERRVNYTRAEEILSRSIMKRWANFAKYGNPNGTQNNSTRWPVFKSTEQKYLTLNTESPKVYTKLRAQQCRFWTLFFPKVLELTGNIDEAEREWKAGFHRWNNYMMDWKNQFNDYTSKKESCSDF
Summary of the method: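 Equine serum BChE (0.2 U/mL final) with 40 μM butyrylthiocholine and 100 μM DTNB, modified Ellman spectrophotometry; compounds from DMSO diluted in water, five inhibitor concentrations; IC50 from regression of v0/vi versus inhibitor concentration; triplicate.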

[17] = test system: SH-SY5Y; assay: Cytotoxicity against human SH-SY5Y cells assessed as cell death at 10 uM incubated for 72 hrs by propidium iodide staining based fluorescence assay; type: toxicity
Summary of the method: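 SH-SY5Y differentiated to neuron-like phenotype with 10 μM all-trans retinoic acid for 48 h, 20 000 cells/well. Compounds from DMSO stocks (DMSO ≤0.5 %) added, then 72 h exposure. Control wells lysed with 1 % Triton X-100 for 1 min, then all wells stained with propidium iodide for fluorescence read-out. Dead-cell proportion expressed relative to Triton X-100-treated control.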

[18] = test system: SH-SY5Y; assay: Neuroprotective activity against ATRA-differentiated and MPP+ induced cell death in human SH-SY5Y cells assessed as cell death at 10 uM by LDH release assay (reference value: 100%); type: functional; summary of the method: as §5
[19] = test system: SH-SY5Y; assay: Neuroprotective activity against ATRA-differentiated and 3-NPA induced cell death in human SH-SY5Y cells assessed as cell death at 10 uM incubated for 48 hrs by propidium iodide staining based fluorescence assay (reference value: 100%); type: functional; summary of the method: as §6
[20] = test system: SH-SY5Y; assay: Inhibition of MPP+ induced superoxide radical production in ATRA-differentiated human SH-SY5Y cells at 1 uM incubated for 24 hrs by MitoSOX staining based confocal laser scanning microscopy; type: functional, cell-based
Summary of the method: (§9)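 50 000 cells seeded on chamber slides, ATRA-differentiated, co-treated with 5 mM MPP+ and compound for 24 h, then stained with MitoSOX and imaged by confocal laser-scanning microscopy (63× objective).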

[21] = test system: SH-SY5Y; assay: Inhibition of MPP+ induced mitochondrial superoxide radical production in human SH-SY5Y cells at 1 uM incubated for 24 hrs by MitoSOX staining based microplate reader assay (reference value: 100%); type: functional; summary of the method: as §2
[22] = test system: SH-SY5Y; assay: Inhibition of MPP+ induced superoxide radical production in human SH-SY5Y cells at 1 uM incubated for 24 hrs by microplate reader assay (reference value: 100%); type: functional; summary of the method: as §7
[23] = test system: SH-SY5Y; assay: Inhibition of MPP+ induced superoxide radical production in ATRA-differentiated human SH-SY5Y cells at 10 uM incubated for 24 hrs by MitoSOX staining based confocal laser scanning microscopy; type: functional, cell-based; summary of the method: as §9
[24] = biological target: T1, Mitogen-activated protein kinase; ERK1/ERK2 (Homo sapiens) (UniProt P27361+P28482); assay: Inhibition of MPP+ induced ERK1/2 phosphorylation in human SH-SY5Y cells at 1 to 10 uM incubated for 24 hrs by Western blotting analysis; type: cell-based; conditions: dose 1-10 µM
T1 sequence (P27361 whole entry, looked up): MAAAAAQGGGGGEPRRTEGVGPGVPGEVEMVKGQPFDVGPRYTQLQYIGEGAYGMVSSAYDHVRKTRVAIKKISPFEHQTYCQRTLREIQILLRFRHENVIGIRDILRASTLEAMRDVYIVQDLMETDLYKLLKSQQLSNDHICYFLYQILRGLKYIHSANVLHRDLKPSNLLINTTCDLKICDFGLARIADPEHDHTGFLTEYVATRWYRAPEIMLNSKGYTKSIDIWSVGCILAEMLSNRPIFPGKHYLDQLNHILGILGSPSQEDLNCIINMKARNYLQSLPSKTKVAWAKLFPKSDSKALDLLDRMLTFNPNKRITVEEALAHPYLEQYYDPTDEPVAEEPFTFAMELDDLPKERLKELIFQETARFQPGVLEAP
T1 sequence (P28482 whole entry, looked up): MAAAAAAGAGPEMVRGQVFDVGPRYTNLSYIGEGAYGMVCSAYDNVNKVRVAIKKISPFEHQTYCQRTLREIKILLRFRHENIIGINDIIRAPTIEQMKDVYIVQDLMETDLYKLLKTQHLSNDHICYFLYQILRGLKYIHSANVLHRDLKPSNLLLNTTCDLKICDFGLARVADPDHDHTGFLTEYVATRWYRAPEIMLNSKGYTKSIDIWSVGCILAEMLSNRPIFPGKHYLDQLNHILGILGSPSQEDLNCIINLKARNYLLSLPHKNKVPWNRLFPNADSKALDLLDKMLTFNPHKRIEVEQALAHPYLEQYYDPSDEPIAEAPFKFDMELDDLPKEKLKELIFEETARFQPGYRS
Summary of the method: (§10)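 ATRA-differentiated neuron-like SH-SY5Y co-treated with 5 mM MPP+ and compound for 24 h, lysed in RIPA buffer, SDS-PAGE, transfer to nitrocellulose, immunoblot for p-Akt (Ser473) and ERK1/2; HSP90 and β-actin loading controls; ECL chemiluminescence imaged by CCD camera.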

[25] = biological target: Cannabinoid receptor 2 (Homo sapiens) (UniProt P34972); assay: Activation of CB2 (unknown origin) expressed in CHO cells at 1 to 10 uM; type: cell-based; conditions: dose 1-10 µM
Sequence of Cannabinoid receptor 2 (Homo sapiens) (P34972 whole entry): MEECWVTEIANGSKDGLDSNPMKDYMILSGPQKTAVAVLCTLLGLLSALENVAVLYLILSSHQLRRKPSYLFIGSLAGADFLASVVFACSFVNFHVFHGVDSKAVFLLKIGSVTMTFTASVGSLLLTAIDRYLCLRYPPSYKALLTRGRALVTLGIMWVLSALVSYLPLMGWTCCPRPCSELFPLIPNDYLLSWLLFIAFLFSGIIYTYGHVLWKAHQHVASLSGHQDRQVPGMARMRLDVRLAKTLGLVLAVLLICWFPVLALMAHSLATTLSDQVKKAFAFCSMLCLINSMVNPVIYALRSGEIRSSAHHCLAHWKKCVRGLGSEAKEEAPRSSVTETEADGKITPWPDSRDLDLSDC
Summary of the method: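 cAMP quantified in CB2-transfected CHO cells after treatment; compound tested at 1 and 10 μM to detect direct receptor activation (commercial LeadHunter service).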

[26] = test system: SH-SY5Y; assay: Inhibition of MPP+ induced Akt phosphorylation at Ser473 residues in human SH-SY5Y cells at 1 to 10 uM incubated for 24 hrs by Western blotting analysis; type: cell-based; conditions: dose 1-10 µM; summary of the method: as §10
[27] = test system: SH-SY5Y; assay: Neuroprotective activity against MPP+ induced cell death in human SH-SY5Y cells assessed as decrease in PARP1 cleavage at 1 to 10 uM incubated for 24 hrs by immunoblotting analysis; type: functional, cell-based; conditions: dose 1-10 µM
[28] = test system: SH-SY5Y; assay: Neuroprotective activity against MPP+ induced cell death in human SH-SY5Y cells at 1 to 10 uM in presence of SR144528; type: functional, cell-based; conditions: dose 1-10 µM
Summary of the method: (§11)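 Neuron-like SH-SY5Y co-treated for 24 h with 5 mM MPP+, compound and CB2 inverse agonist AM630 or antagonist SR144528 at 0.1, 1 or 10 μM; CB2 ligands also tested alone and with MPP+; cell death read-out; triplicates on three independent days.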

[29] = test system: SH-SY5Y; assay: Inhibition of MPP+ induced mitochondrial depolarization in human SH-SY5Y cells at 10 uM incubated for 2 hrs by JC10 staining based confocal laser scanning microscopy; type: functional; summary of the method: as §3
[30] = test system: SH-SY5Y; assay: Neuroprotective activity against MPP+ induced cell death in human SH-SY5Y cells at 1 to 10 uM in presence of AM630; type: functional, cell-based; conditions: dose 1-10 µM; summary of the method: as §11
[31] = test system: SH-SY5Y; assay: Inhibition of MPP+ induced mitochondrial depolarization in human SH-SY5Y cells at 0.1 to 1 uM incubated for 2 hrs by JC10 staining based confocal laser scanning microscopy; type: functional, cell-based; conditions: dose 0.1-1 µM; summary of the method: as §3
[32] = biological target: T1, Mitogen-activated protein kinase; ERK1/ERK2 (Homo sapiens); assay: Inhibition of MPP+ induced ERK1/2 phosphorylation in human SH-SY5Y cells at 10 uM incubated for 24 hrs by Western blotting analysis; type: cell-based; summary of the method: as §10

Sequence of Acetylcholinesterase (O42275 whole entry): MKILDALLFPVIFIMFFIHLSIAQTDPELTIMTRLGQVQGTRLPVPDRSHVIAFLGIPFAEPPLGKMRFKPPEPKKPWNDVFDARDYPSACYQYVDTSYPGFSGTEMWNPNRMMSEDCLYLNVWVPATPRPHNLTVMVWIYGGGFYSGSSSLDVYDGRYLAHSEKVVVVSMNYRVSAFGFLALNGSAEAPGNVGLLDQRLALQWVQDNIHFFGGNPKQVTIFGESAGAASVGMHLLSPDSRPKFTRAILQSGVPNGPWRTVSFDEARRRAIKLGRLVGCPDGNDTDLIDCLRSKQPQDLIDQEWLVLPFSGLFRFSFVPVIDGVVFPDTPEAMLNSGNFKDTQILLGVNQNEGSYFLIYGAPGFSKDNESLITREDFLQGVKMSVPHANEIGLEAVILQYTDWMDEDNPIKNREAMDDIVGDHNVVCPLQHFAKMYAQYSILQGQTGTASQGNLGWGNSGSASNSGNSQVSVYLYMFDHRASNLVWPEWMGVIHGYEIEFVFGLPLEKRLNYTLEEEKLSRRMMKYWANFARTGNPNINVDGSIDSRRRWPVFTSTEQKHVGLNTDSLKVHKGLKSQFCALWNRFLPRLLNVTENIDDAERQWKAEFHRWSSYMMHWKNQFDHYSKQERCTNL

Brc1ccc2nc3c(n2c1)C1(CCCC1)Nc1ccccc1-3
IC50 [1]: 27 µM
Activity [2]: 43.5%
Ratio IC50 [3]: 2.51
inhibition at 10 µM [4]: 41.3%
inhibition at 1 µM [5]: 78.5%
Activity [6]: 72.6%
Activity [7]: 58.5%
Activity [8]: 78.4%
inhibition at 10 µM [9]: 52.2%
Activity [10]: 49.4%
Activity [11]: 66.4%
Activity [12]: 47.3%
Activity [13]: 31.8%
Activity [14]: 27.5%
Activity [15]: 63.9%
IC50 [16]: 10.7 µM
Activity [17]: 12.2%
Activity [18]: 51.9%
Activity [19]: 59.7%
inhibition [20]: Active

c1ccc2c(c1)NC1(CCCCC1)c1c-2nc2ccccn12
IC50 [1]: 34 µM
Ratio IC50 [3]: 1.72
inhibition at 1 µM [5]: 70.6%
Activity [7]: 65.1%
Activity [8]: 78.5%
inhibition at 1 µM [21]: 61.7%
Activity [10]: 59.1%
Activity [11]: 57%
Activity [12]: 58.7%
Activity [13]: 37.3%
Activity [14]: 52.7%
Activity [15]: 64%
IC50 [16]: 19.8 µM
Activity [17]: 12.2%
inhibition at 1 µM [22]: 59.9%
Activity [19]: 65.8%

CC1(C)Nc2ccccc2-c2nc3ccccn3c21
IC50 [1]: 47.9 µM
Activity [2]: 37.9%
Ratio IC50 [3]: 1.68
inhibition [23]: Active
inhibition at 10 µM [4]: 41.3%
Activity [6]: 48.8%
inhibition [24]: Active
Activity [25]: inactive
Activity [7]: Active
Activity [8]: 98.7%
inhibition [26]: Active
inhibition at 10 µM [9]: 44.4%
Activity [27]: Active
Activity [28]: inactive
Activity [10]: 64.2%
Activity [11]: 96.7%
Activity [12]: 58.8%
Activity [13]: 39.7%
Activity [14]: 26.2%
Activity [15]: 83.1%
inhibition at 10 µM [29]: 66.8%
IC50 [16]: 28.5 µM
Activity [17]: 14.6%
Activity [30]: inactive
Activity [18]: 50.2%
Activity [19]: 57.8%

O=c1c2ccccc2[se]n1-c1ccccc1 [EBSELEN]
IC50 [1]: 12.7 µM
inhibition [31]: inactive
Activity [2]: 53.4%
Ratio IC50 [3]: 1.05
inhibition at 10 µM [4]: 63.3%
Activity [8]: 118.7%
inhibition [26]: inactive
inhibition at 10 µM [9]: 57.1%
Activity [27]: Active
Activity [11]: 99.5%
Activity [13]: 80%
Activity [14]: 27.5%
Activity [15]: 112%
IC50 [16]: 12.1 µM
Activity [17]: 18.3%
Activity [18]: 59.2%
inhibition [32]: inactive
Activity [19]: 132.9%

— ChEMBL document CHEMBL5608194, “Novel neuroprotective 5,6-dihydropyrido[2',1':2,3]imidazo[4,5-c]quinoline derivatives acting through cholinesterase inhibition and CB2 signaling modulation” (Eur J Med Chem, 2024)
